These results are taken from ChEMBL document CHEMBL3414463, “Discovery of potent and selective 8-fluorotriazolopyridine c-Met inhibitors” (J Med Chem, 2015).

Data set [1] concerns the target T1, Hepatocyte growth factor receptor (Homo sapiens, UniProt P08581). As to the kind of experiment: Inhibition of recombinant c-Met kinase domain (unknown origin) incubated for 30 mins using gastrin peptide substrate by HTRF assay.
The target of data set [2] is T1, Hepatocyte growth factor receptor. Description: Inhibition of HGF-stimulated c-Met autophosphorylation in serum starved human PC3 cells pre-incubated for 1 hr followed by human recombinant HGF stimulation for 10 mins by quantitative electrochemiluminescence immunoassay. Format: cell-based, PC-3. In outline: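 Serum-starved PC-3 cells (plated in high-glucose DMEM/10% FBS, then 16 h in low-glucose DMEM with 0.1% BSA) were treated with a 10-point inhibitor dilution for 1 h at 37 °C. Cells were then stimulated with 200 ng/mL recombinant human HGF for 10 min and lysed. Phospho-c-Met was captured with biotinylated anti-c-Met and 4G10 by electrochemiluminescence. IC50, n ≥ 2.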

The nature of data set [3]: Clearance in Sprague-Dawley rat at 0.25 mg/kg, iv. Format: ADME, organism-based. The arrangement: dose 0.25 mg/kg, route intravenous. To be noted: Sprague-Dawley, in vivo.
The nature of data set [4]: Volume of distribution at steady state in Sprague-Dawley rat at 0.25 mg/kg, iv. Format: ADME, organism-based. The following applies: in vivo, read-out: Vdss. The arrangement: dose 0.25 mg/kg, route intravenous. In outline:
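Male Sprague-Dawley rats were given a single IV dose of 0.25 mg/kg. The vehicle was DMSO, or for some compounds 20% (w/v) hydroxypropyl β-cyclodextrin in water adjusted to pH 3.5 with MSA. NC marks cases where the terminal disposition rate constant could not be characterized for lack of slope.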

A short description of data set [5]: Half life in Sprague-Dawley rat at 0.25 mg/kg, iv. Format: ADME, organism-based. The arrangement: dose 0.25 mg/kg, route intravenous. To be noted: in vivo.
The nature of data set [6]: AUC (0 to infinity) in Sprague-Dawley rat at 0.25 mg/kg, iv. The arrangement: dose 0.25 mg/kg, route intravenous, time infinity. It is filed as ADME, organism-based, Plasma. The following applies: Sprague-Dawley, plasma.
Data set [7] can be described thus: Oral bioavailability in Sprague-Dawley rat at 2 mg/kg. Format: ADME, organism-based. To be noted: in vivo. Summed up:
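Male Sprague-Dawley rats given 2.0 mg/kg orally in 2% (w/v) hydroxypropylmethylcellulose, 1% (w/v) Tween 80 in water, pH 2.2 (adjusted with HCl or MSA). Some inhibitors instead used 10% (v/v) dimethylacetamide in the same vehicle.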

Another data set addresses Cytochrome P450 2D6 (Homo sapiens, UniProt P10635). As to the kind of experiment: Inhibition of CYP2D6 (unknown origin). Format: ADME.
Another data set has as its target Cytochrome P450 3A4 (Homo sapiens, UniProt P08684). Description: Inhibition of CYP3A4 (unknown origin). Format: ADME.
Data set [8] has as its system Liver microsome. Description: Stability in human liver microsomes assessed as compound turnover rate. Format: ADME.
The test system of data set [9] is Liver microsome. As to the kind of experiment: Stability in rat liver microsomes assessed as compound turnover rate. It is filed as ADME.

Structures are written as SMILES. pIC50: −log10 of the molar value.

T1 sequence (P08581 whole entry, the tested form may be a part): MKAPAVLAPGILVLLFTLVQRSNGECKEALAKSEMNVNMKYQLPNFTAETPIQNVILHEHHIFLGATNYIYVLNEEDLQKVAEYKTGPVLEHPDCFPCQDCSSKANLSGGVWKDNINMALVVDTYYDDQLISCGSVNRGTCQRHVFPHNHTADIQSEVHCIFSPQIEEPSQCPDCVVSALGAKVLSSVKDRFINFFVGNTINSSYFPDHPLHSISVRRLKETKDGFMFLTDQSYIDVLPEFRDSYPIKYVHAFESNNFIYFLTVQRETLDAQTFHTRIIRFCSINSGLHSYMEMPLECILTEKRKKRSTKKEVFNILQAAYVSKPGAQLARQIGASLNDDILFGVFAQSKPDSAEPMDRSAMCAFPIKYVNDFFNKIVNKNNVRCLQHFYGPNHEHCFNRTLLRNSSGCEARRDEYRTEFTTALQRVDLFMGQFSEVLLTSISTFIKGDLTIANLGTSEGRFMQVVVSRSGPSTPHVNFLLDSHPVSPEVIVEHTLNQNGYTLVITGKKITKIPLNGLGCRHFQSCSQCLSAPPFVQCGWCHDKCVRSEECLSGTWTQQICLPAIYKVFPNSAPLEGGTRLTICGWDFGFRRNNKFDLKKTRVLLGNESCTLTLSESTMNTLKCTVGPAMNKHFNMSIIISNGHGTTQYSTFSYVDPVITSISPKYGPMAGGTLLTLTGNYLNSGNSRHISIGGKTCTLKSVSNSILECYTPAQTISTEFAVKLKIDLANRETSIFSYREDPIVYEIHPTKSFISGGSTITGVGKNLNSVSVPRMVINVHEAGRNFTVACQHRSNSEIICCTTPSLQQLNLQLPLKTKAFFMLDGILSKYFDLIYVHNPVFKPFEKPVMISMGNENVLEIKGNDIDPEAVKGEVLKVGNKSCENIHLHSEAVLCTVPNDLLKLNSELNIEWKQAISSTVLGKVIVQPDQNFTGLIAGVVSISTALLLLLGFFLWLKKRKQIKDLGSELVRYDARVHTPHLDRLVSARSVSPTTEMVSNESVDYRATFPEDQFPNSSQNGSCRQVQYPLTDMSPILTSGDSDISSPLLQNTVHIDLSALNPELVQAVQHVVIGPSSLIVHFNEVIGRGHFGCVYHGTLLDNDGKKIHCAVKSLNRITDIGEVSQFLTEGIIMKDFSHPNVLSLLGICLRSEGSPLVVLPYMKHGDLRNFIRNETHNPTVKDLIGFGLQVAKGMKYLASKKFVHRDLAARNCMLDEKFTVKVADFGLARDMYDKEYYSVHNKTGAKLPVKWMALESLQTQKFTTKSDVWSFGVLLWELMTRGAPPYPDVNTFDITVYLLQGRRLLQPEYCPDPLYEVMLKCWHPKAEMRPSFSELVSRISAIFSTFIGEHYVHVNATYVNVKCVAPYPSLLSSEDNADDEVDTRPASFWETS
Cytochrome P450 2D6, sequence (P10635 whole entry): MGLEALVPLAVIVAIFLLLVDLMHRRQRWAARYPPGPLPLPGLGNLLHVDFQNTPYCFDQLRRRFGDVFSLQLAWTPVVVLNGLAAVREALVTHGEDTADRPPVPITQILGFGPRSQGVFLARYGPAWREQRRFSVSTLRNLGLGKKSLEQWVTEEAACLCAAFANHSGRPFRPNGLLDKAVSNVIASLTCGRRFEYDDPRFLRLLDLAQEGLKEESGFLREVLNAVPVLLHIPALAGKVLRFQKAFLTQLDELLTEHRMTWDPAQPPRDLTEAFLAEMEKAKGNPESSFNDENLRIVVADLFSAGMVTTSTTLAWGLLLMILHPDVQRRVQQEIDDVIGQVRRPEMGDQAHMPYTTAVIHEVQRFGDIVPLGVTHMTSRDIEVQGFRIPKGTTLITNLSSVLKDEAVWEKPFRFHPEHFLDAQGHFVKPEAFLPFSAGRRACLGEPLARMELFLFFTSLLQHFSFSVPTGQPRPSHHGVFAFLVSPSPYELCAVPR
Cytochrome P450 3A4, sequence (P08684 whole entry): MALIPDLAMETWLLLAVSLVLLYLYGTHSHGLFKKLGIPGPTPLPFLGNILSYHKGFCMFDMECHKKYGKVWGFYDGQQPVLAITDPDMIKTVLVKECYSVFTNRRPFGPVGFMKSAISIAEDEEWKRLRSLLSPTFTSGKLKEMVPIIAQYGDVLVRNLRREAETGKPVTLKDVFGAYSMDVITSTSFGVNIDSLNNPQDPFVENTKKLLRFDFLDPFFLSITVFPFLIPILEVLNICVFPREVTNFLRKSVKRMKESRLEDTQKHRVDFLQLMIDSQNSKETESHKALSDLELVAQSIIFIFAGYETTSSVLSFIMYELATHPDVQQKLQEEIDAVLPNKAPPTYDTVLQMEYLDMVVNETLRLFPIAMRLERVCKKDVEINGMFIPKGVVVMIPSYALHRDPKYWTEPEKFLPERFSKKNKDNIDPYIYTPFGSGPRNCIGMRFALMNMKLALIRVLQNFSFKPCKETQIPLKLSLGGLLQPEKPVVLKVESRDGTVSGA

As for `COc1cnc2ccc(C3(c4nnc5c(F)cc(-c6cc(C)no6)cn45)CC3)cc2c1`, the negative logarithm of the IC50 (pIC50) (commonly −log10 of the IC50, conventionally taken in molar units) in data set [1] was 7.03.
`CC[C@@H](c1ccc2ncc(OC)cc2c1)c1nnc2c(F)cc(-c3cc(C)no3)cn12`: the values for the pIC50 in data set [1] and in data set [2] were 7.55 and 7.17, respectively.
As for `CC(=O)Nc1nc2ccc(Cc3nnc4c(F)cc(-c5cnn(C)c5)cn34)cc2s1`, in data set [1], the negative logarithm of the IC50 (pIC50) was 7.17.
On the same count and under the same terms, with `c1ccc(-c2ccc3nnc(Cc4ccc5ncccc5c4)n3c2)cc1` the figure was 6.68.
For `Fc1cc(-c2cnn(C3CC3)c2)cn2c(C(F)(F)c3ccc4ncccc4c3)nnc12`, the pIC50 in data set [1] was 7.62; in data set [2] it was 7.60. For the same compound, in [3], the clearance – broadly, the volume of plasma or blood freed of the substance per unit of time – was 0.167 mL/min/kg. Also, the Vd in [4] came to 0.09 L/kg. Besides, the half-life (in general, the time in which the quantity being followed falls by half) in data set [5] was 4.4 h. The AUC(0-inf) (commonly total exposure, with the tail of the curve extrapolated) in data set [6] is 42.6 µM·h. Further, the bioavailability in [7] was 40%. The “inhibition (INH)” value against Cytochrome P450 2D6 and at Cytochrome P450 3A4 was “Not Active” throughout.
For `COc1cnc2ccc([C@@](C)(F)c3nnc4c(F)cc(-c5cnn(C)c5)cn34)cc2c1`, the pIC50 in data set [1] is 8.30; in data set [2], 8.15. This compound showed a clearance in [3] of 4.5 mL/min/kg. Also, the Vd in data set [4] is 0.64 L/kg. In data set [5], this compound had a half-life of 2.2 h. Besides, the area under the curve AUC(0-inf) in [6] came out at 2.5 µM·h. Moreover, the bioavailability in data set [7] was 27%.
For `COc1cnc2ccc([C@H](C)c3nnc4c(F)cc(-c5cnn(C)c5)cn34)cc2c1`, the pIC50 in [1] was 8.70; in data set [2], 7.82. Further, the clearance in data set [3] was 2.33 mL/min/kg. For the same compound, the Vd in data set [4] turned out to be 0.25 L/kg. The half-life in [5] is 1.8 h. In addition, the AUC(0-inf) in data set [6] was determined as 4.5 µM·h. For the same compound, in data set [7], the bioavailability was found to be 13%.
Turning to `Cc1cc(-c2cc(F)c3nnc([C@](C)(F)c4ccc5ncccc5c4)n3c2)sn1`, the values for the pIC50 in data set [1] and in [2] were 8.30 and 8.22, respectively. This compound also gave a clearance in data set [3] of 30.2 mL/min/kg. For the same compound, in [4], the Vd was 1.07 L/kg. The half-life in [5] is 0.72 h. For the same compound, in [6], the area under the curve AUC(0-inf) was determined as 0.37 µM·h. For the same compound, the bioavailability in data set [7] was 27%.
With `COc1cnc2ccc(Cc3nnc4c(F)cc(-c5cnn(C)c5)cn34)cc2c1`, the negative logarithm of the IC50 (pIC50) in data set [1] is 7.96.
Same read-out and setting: with `Cn1cc(-c2cc(F)c3nnc(Cc4ccc5ncccc5c4)n3c2)cn1` the figure was 7.74.
In the case of `COc1cnc2ccc([C@H](C)c3nnc4c(F)cc(-c5cn(C)cn5)cn34)cc2c1`, the pIC50 was 9.00 in [1] and 8.40 in data set [2]. Moreover, in [3], the clearance was 4.33 mL/min/kg. Also, the Vd in [4] worked out at 0.37 L/kg. The compound also gave a half-life in [5] of 1.3 h. Further, in data set [6], the AUC(0-inf) is 2.7 µM·h. In addition, the bioavailability in [7] came out at 27%.
Take `Cn1cc(-c2cc(F)c3nnc(Cc4ccc5ncc(O)cc5c4)n3c2)cn1`: in data set [1], the pIC50 is 7.29.
The same measure, in the same setting: the value for `COc1cnc2ccc([C@@H](C)c3nnc4c(F)cc(-c5cc(C)no5)cn34)cc2c1` was 6.43.
Turning to `Cc1cc(-c2cc(F)c3nnc([C@@](C)(F)c4ccc5ncccc5c4)n3c2)sn1`, the pIC50 in data set [1] is 6.11.
On the same count and under the same terms, the value for `Cn1cc(-c2cc(F)c3nnc(Cc4ccc5nccnc5c4)n3c2)cn1` was 6.74.
Consider `Cc1cc(-c2cc(F)c3nnc(C(C)(C)c4ccc5ncc(O)cc5c4)n3c2)on1`, for which, in data set [1], the negative logarithm of the IC50 (pIC50) was under 6.40.
For the compound `COc1cnc2ccc([C@@](C)(F)c3nnc4c(F)cc(-c5cc(C)ns5)cn34)cc2c1`, the pIC50 was 8.30 in [1] and 8.40 in data set [2]. For the same compound, the clearance in [3] is 22.2 mL/min/kg. In addition, the Vd in [4] was 1.25 L/kg. The compound further showed a half-life in data set [5] of 1.1 h. The same compound yielded a total exposure AUC(0-inf) in [6] of 0.52 µM·h. Also, in data set [7], the bioavailability amounted to 10%.
As for `Fc1cc(-c2ccccc2)cn2c(C(F)(F)c3ccc4ncccc4c3)nnc12`, in [1], the negative logarithm of the IC50 (pIC50) was 7.64.
`Fc1cc(-c2cscn2)cn2c(C(F)(F)c3ccc4ncccc4c3)nnc12`: the pIC50 in [1] was 8.40; in [2], 8.15. The compound further gave a clearance in data set [3] of 27.8 mL/min/kg. Also, the Vd in data set [4] turned out to be 0.39 L/kg. Also, in data set [5], the half-life is 0.3 h. The compound further yielded an AUC(0-inf) in data set [6] of 0.38 µM·h. In [7], the bioavailability was determined as 110%. Also, the “inhibition (INH)” value on Cytochrome P450 2D6 and against Cytochrome P450 3A4 was “Not Active” throughout.
Take `COc1cnc2ccc([C@@](C)(F)c3nnc4c(F)cc(-c5cc(C)no5)cn34)cc2c1`: the results for the negative logarithm of the IC50 (pIC50) in data set [1] and in data set [2] were 8.70 and 8.52, respectively. Also, the clearance in data set [3] is 4.17 mL/min/kg. For the same compound, the Vd in data set [4] was found to be 0.79 L/kg. Further, the half-life in data set [5] is 2.7 h. The AUC(0-inf) in data set [6] was found to be 2.4 µM·h. In addition, the bioavailability in data set [7] turned out to be 38%.
As for `Cc1ncc(-c2cc(F)c3nnc(C(F)(F)c4ccc5ncccc5c4)n3c2)s1`, the pIC50 was 7.96 in data set [1] and 7.46 in data set [2]. Further, the “inhibition (INH)” value on Cytochrome P450 2D6 and against Cytochrome P450 3A4 was “Not Active” each time.
For `COc1cnc2ccc([C@H](C)c3nnc4c(F)cc(-c5cc(C)ns5)cn34)cc2c1`, the negative-log IC50 (pIC50) is 8.05 in data set [1] and 7.66 in data set [2]. Further, in data set [5], the half-life is 2.8 h. This compound also returned an area under the curve AUC(0-inf) in [6] of 10.5 µM·h.
Regarding `Cn1cc(-c2cc(F)c3nnc(C(F)(F)c4ccc5ncccc5c4)n3c2)cn1`, the pIC50 in [1] was 7.66; in data set [2] it was 7.82. In addition, the clearance in data set [3] was 0.167 mL/min/kg. Further, the Vd in data set [4] was found to be 0.13 L/kg. For the same compound, the half-life in data set [5] was 6.6 h. In data set [6], the AUC(0-inf) is 44.4 µM·h. In addition, in data set [7], the bioavailability turned out to be 110%. The “inhibition (INH)” value on Cytochrome P450 2D6 and on Cytochrome P450 3A4 was “Not Active” in each case.
For the compound `Cn1cc(-c2cc(F)c3nnc(Cc4ccc5nc(N)sc5c4)n3c2)cn1`, the pIC50 in data set [1] is 7.28.
As to `Cc1cc(-c2cc(F)c3nnc([C@@H](C)c4ccc5ncccc5c4)n3c2)sn1`, the negative-log IC50 (pIC50) in [1] was 8.15; in [2], 7.92. The clearance in data set [3] was 25.5 mL/min/kg. The Vd in data set [4] came to 0.38 L/kg. The half-life in data set [5] was 0.33 h. Further, in data set [6], the area under the curve AUC(0-inf) was 0.44 µM·h.
Regarding `COc1ccc2c(OCc3nnc4ccc(-c5ccccc5)cn34)ccnc2c1`, the negative-log IC50 (pIC50) in data set [1] was 7.51.
Turning to `COc1cnc2ccc(C(F)(F)c3nnc4c(F)cc(-c5cc(C)no5)cn34)cc2c1`, the pIC50 in [1] is 8.52; in [2] it was 8.10. The clearance in data set [3] was under 0.167 mL/min/kg. The Vd in data set [4] amounted to 0.09 L/kg. Further, the AUC(0-inf) in [6] was determined as 101 µM·h. The bioavailability in data set [7] was 35%. For the same compound, the Stability entry in the data set with Liver microsome [8] and in the data set on Liver microsome [9] was “Stable” in each case. Also, the “inhibition (INH)” value on Cytochrome P450 2D6 and against Cytochrome P450 3A4 was “Not Active” throughout.
As for `COc1ccc2c(OCc3nnc4c(F)cc(-c5ccccc5)cn34)ccnc2c1`, the pIC50 in data set [1] was 8.15.
As for `Cc1cc(-c2cc(F)c3nnc(C(F)(F)c4ccc5ncccc5c4)n3c2)on1`, the negative logarithm of the IC50 (pIC50) in [1] and in data set [2] was 8.05 in each case. In data set [3], this compound showed a clearance of 0.667 mL/min/kg. Besides, in data set [4], the Vd turned out to be 0.13 L/kg. For the same compound, the half-life in [5] was 2.5 h. The compound further yielded an AUC(0-inf) in data set [6] of 18.5 µM·h. For the same compound, the bioavailability in data set [7] turned out to be 62%. Also, the “inhibition (INH)” value against Cytochrome P450 2D6 and against Cytochrome P450 3A4 was “Not Active” each time.
As to `Fc1cc(-c2ccccc2)cn2c(Cc3ccc4ncccc4c3)nnc12`, the pIC50 in data set [1] was 7.22.
Turning to `Fc1cc(-c2ccccn2)cn2c(C(F)(F)c3ccc4ncccc4c3)nnc12`, the pIC50 in [1] is 7.92; in [2] it was 7.49. Further, the “inhibition (INH)” value at Cytochrome P450 2D6 and against Cytochrome P450 3A4 was “Not Active” each time.
